{
  "source": "ChEMBL document CHEMBL3407339",
  "about": "“A novel series of thiazolyl-pyrazoline derivatives: synthesis and evaluation of antifungal activity, cytotoxicity and genotoxicity” (Eur J Med Chem, 2015)",
  "data": [
    {"test_system": "Salmonella typhimurium", "test": "Mutagenicity in Salmonella typhimurium TA98 at 2.5 mg/ml after 48 hrs by AMES MPF assay in presence of Sprague-Dawley rat liver microsomal S9 fraction relative to baseline", "type": "toxicity, organism-based", "details": "salmonella enterica subsp. enterica serovar typhimurium", "method_in_brief": "(§1)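 Ames MPF fluctuation test with TA98/TA100. Overnight cultures (37 °C, 14–16 h) mixed with exposure medium; ±Aroclor-1254-induced rat liver S9 (final 4.5% v/v). Compounds in DMSO, 0.156–5 mg/mL. 90 min exposure at 37 °C, then indicator medium; 48 wells per concentration, 48 h at 37 °C, in triplicate. Yellow wells counted; fold induction over baseline (mean + 1 SD of zero-dose control).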", "values": [
      {"compound": "Fc1ccc(C2CC(c3ccc(Cl)s3)=NN2c2nc(-c3ccc(C(F)(F)F)cc3)cs2)cc1", "note": "(stereo not drawn)", "fold change (FC)": 0.33}
    ]},
    {"test_system": "Salmonella typhimurium", "test": "Mutagenicity in Salmonella typhimurium TA100 at 0.156 mg/ml after 48 hrs by AMES MPF assay in absence of Sprague-Dawley rat liver microsomal S9 fraction relative to baseline", "type": "toxicity, organism-based", "details": "salmonella enterica subsp. enterica serovar typhimurium", "method_in_brief": "as §1", "values": [
      {"compound": "Fc1ccc(C2CC(c3ccc(Cl)s3)=NN2c2nc(-c3ccc(C(F)(F)F)cc3)cs2)cc1", "note": "(stereo not drawn)", "fold change (FC)": 0.67}
    ]},
    {"test_system": "Aspergillus flavus", "test": "Antifungal activity against Aspergillus flavus NRRL 980 after 72 hrs by broth microdilution assay", "type": "functional", "details": "NRRL 980, 72 h", "method_in_brief": "(§2)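 Compounds dissolved in DMSO, diluted in sterile distilled water from 4 to 0.0039 mg/mL. Molds grown on PDA at 25 °C for 5 days, suspended in double-strength PDB at 10⁵ spores/mL. Incubated at 25 °C for 72 h; mycelial growth read under stereo microscope. MIC = lowest concentration inhibiting visible growth. Ketoconazole reference.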", "units": {"MIC": "µg/mL"}, "values": [
      {"compound": "Fc1ccc(C2CC(c3ccc(Cl)s3)=NN2c2nc(-c3ccc(C(F)(F)F)cc3)cs2)cc1", "note": "(stereo not drawn)", "MIC": 125}
    ]},
    {"test_system": "Candida albicans", "test": "Antifungal activity against Candida albicans ATCC 90028 after 48 hrs by broth microdilution assay", "type": "functional", "details": "ATCC 90028, 48 h", "method_in_brief": "(§3)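 Broth microdilution of DMSO stocks serially diluted in sterile water (4 to 0.0039 mg/mL). Yeasts grown on SDA at 37 °C for 24 h, suspended in double-strength PDB at 10⁵ spores/mL. Incubated at 37 °C for 48 h, then sprayed with 0.5% aqueous TTC. MIC = lowest concentration inhibiting visible growth. Ketoconazole reference.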", "units": {"MIC": "µg/mL"}, "values": [
      {"compound": "Fc1ccc(C2CC(c3ccc(Cl)s3)=NN2c2nc(-c3ccc(C(F)(F)F)cc3)cs2)cc1", "note": "(stereo not drawn)", "MIC": 500}
    ]},
    {"test_system": "Fusarium solani", "test": "Antifungal activity against Fusarium solani NRRL 13414 after 72 hrs by broth microdilution assay", "type": "functional", "details": "NRRL 13414, 72 h", "method_in_brief": "as §2", "units": {"MIC": "µg/mL"}, "values": [
      {"compound": "Fc1ccc(C2CC(c3ccc(Cl)s3)=NN2c2nc(-c3ccc(C(F)(F)F)cc3)cs2)cc1", "note": "(stereo not drawn)", "MIC": 250}
    ]},
    {"test_system": "Salmonella typhimurium", "test": "Mutagenicity in Salmonella typhimurium TA98 at 2.5 mg/ml after 48 hrs by AMES MPF assay in absence of Sprague-Dawley rat liver microsomal S9 fraction relative to baseline", "type": "toxicity, organism-based", "details": "salmonella enterica subsp. enterica serovar typhimurium", "method_in_brief": "as §1", "values": [
      {"compound": "Fc1ccc(C2CC(c3ccc(Cl)s3)=NN2c2nc(-c3ccc(C(F)(F)F)cc3)cs2)cc1", "note": "(stereo not drawn)", "fold change (FC)": 0}
    ]},
    {"test_system": "Salmonella typhimurium", "test": "Mutagenicity in Salmonella typhimurium TA100 at 0.625 mg/ml after 48 hrs by AMES MPF assay in absence of Sprague-Dawley rat liver microsomal S9 fraction relative to baseline", "type": "toxicity, organism-based", "details": "salmonella enterica subsp. enterica serovar typhimurium", "method_in_brief": "as §1", "values": [
      {"compound": "Fc1ccc(C2CC(c3ccc(Cl)s3)=NN2c2nc(-c3ccc(C(F)(F)F)cc3)cs2)cc1", "note": "(stereo not drawn)", "fold change (FC)": 1.33}
    ]},
    {"test_system": "Aspergillus niger", "test": "Antifungal activity against Aspergillus niger ATCC 1094 after 72 hrs by broth microdilution assay", "type": "functional", "details": "ATCC 1094, 72 h", "method_in_brief": "as §2", "units": {"MIC": "µg/mL"}, "values": [
      {"compound": "Fc1ccc(C2CC(c3ccc(Cl)s3)=NN2c2nc(-c3ccc(C(F)(F)F)cc3)cs2)cc1", "note": "(stereo not drawn)", "MIC": 250}
    ]},
    {"test_system": "Salmonella typhimurium", "test": "Mutagenicity in Salmonella typhimurium TA98 at 1.25 mg/ml after 48 hrs by AMES MPF assay in presence of Sprague-Dawley rat liver microsomal S9 fraction relative to baseline", "type": "toxicity, organism-based", "details": "salmonella enterica subsp. enterica serovar typhimurium", "method_in_brief": "as §1", "values": [
      {"compound": "Fc1ccc(C2CC(c3ccc(Cl)s3)=NN2c2nc(-c3ccc(C(F)(F)F)cc3)cs2)cc1", "note": "(stereo not drawn)", "fold change (FC)": 0.22}
    ]},
    {"test_system": "not listed separately", "test": "Cytotoxicity against mouse NIH/3T3 cells after 24 hrs by XTT assay", "type": "cell-based", "details": "NIH3T3, 24 h", "method_in_brief": "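A549 cells in RPMI and NIH/3T3 cells in DMEM, each with fetal calf serum, antibiotics and 7.5% NaHCO₃, at 37 °C, 5% CO₂. Seeded at 20,000 cells/well, 24 h, then compounds added in medium at 500–3.9 doses (final DMSO <0.1%) for 24 h. XTT read after 3 h at 480 nm (ref 680 nm). IC₅₀ by non-linear regression; triplicates; cisplatin control.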", "units": {"IC50": "µg/mL"}, "values": [
      {"compound": "Fc1ccc(C2CC(c3ccc(Cl)s3)=NN2c2nc(-c3ccc(C(F)(F)F)cc3)cs2)cc1", "note": "(stereo not drawn)", "IC50": "> 500"}
    ]},
    {"test_system": "Salmonella typhimurium", "test": "Mutagenicity in Salmonella typhimurium TA98 at 0.156 mg/ml after 48 hrs by AMES MPF assay in presence of Sprague-Dawley rat liver microsomal S9 fraction relative to baseline", "type": "toxicity, organism-based", "details": "salmonella enterica subsp. enterica serovar typhimurium", "method_in_brief": "as §1", "values": [
      {"compound": "Fc1ccc(C2CC(c3ccc(Cl)s3)=NN2c2nc(-c3ccc(C(F)(F)F)cc3)cs2)cc1", "note": "(stereo not drawn)", "fold change (FC)": 0.87}
    ]},
    {"test_system": "Nakaseomyces glabratus", "test": "Antifungal activity against Candida glabrata clinical isolate after 48 hrs by broth microdilution assay", "type": "functional", "details": "not given", "method_in_brief": "as §3", "units": {"MIC": "µg/mL"}, "values": [
      {"compound": "Fc1ccc(C2CC(c3ccc(Cl)s3)=NN2c2nc(-c3ccc(C(F)(F)F)cc3)cs2)cc1", "note": "(stereo not drawn)", "MIC": 125}
    ]},
    {"test_system": "Salmonella typhimurium", "test": "Mutagenicity in Salmonella typhimurium TA100 at 0.3125 mg/ml after 48 hrs by AMES MPF assay in presence of Sprague-Dawley rat liver microsomal S9 fraction relative to baseline", "type": "toxicity, organism-based", "details": "salmonella enterica subsp. enterica serovar typhimurium", "method_in_brief": "as §1", "values": [
      {"compound": "Fc1ccc(C2CC(c3ccc(Cl)s3)=NN2c2nc(-c3ccc(C(F)(F)F)cc3)cs2)cc1", "note": "(stereo not drawn)", "fold change (FC)": 2.31}
    ]},
    {"test_system": "Pichia kudriavzevii", "test": "Antifungal activity against Candida krusei NRLL Y 7179 after 48 hrs by broth microdilution assay", "type": "functional", "details": "NRLL Y 7179, 48 h", "method_in_brief": "as §3", "units": {"MIC": "µg/mL"}, "values": [
      {"compound": "Fc1ccc(C2CC(c3ccc(Cl)s3)=NN2c2nc(-c3ccc(C(F)(F)F)cc3)cs2)cc1", "note": "(stereo not drawn)", "MIC": 1000}
    ]},
    {"test_system": "Candida tropicalis", "test": "Antifungal activity against Candida tropicalis NRLL Y 12968 after 48 hrs by broth microdilution assay", "type": "functional", "details": "NRLL Y 12968, 48 h", "method_in_brief": "as §3", "units": {"MIC": "µg/mL"}, "values": [
      {"compound": "Fc1ccc(C2CC(c3ccc(Cl)s3)=NN2c2nc(-c3ccc(C(F)(F)F)cc3)cs2)cc1", "note": "(stereo not drawn)", "MIC": 500}
    ]},
    {"test_system": "Salmonella typhimurium", "test": "Mutagenicity in Salmonella typhimurium TA98 at 1.25 mg/ml after 48 hrs by AMES MPF assay in absence of Sprague-Dawley rat liver microsomal S9 fraction relative to baseline", "type": "toxicity, organism-based", "details": "salmonella enterica subsp. enterica serovar typhimurium", "method_in_brief": "as §1", "values": [
      {"compound": "Fc1ccc(C2CC(c3ccc(Cl)s3)=NN2c2nc(-c3ccc(C(F)(F)F)cc3)cs2)cc1", "note": "(stereo not drawn)", "fold change (FC)": 0.67}
    ]},
    {"test_system": "Salmonella typhimurium", "test": "Mutagenicity in Salmonella typhimurium TA98 at 5 mg/ml after 48 hrs by AMES MPF assay in absence of Sprague-Dawley rat liver microsomal S9 fraction relative to baseline", "type": "toxicity, organism-based", "details": "salmonella enterica subsp. enterica serovar typhimurium", "method_in_brief": "as §1", "values": [
      {"compound": "Fc1ccc(C2CC(c3ccc(Cl)s3)=NN2c2nc(-c3ccc(C(F)(F)F)cc3)cs2)cc1", "note": "(stereo not drawn)", "fold change (FC)": 0.67}
    ]},
    {"test_system": "Salmonella typhimurium", "test": "Mutagenicity in Salmonella typhimurium TA100 at 0.156 mg/ml after 48 hrs by AMES MPF assay in presence of Sprague-Dawley rat liver microsomal S9 fraction relative to baseline", "type": "toxicity, organism-based", "details": "salmonella enterica subsp. enterica serovar typhimurium", "method_in_brief": "as §1", "values": [
      {"compound": "Fc1ccc(C2CC(c3ccc(Cl)s3)=NN2c2nc(-c3ccc(C(F)(F)F)cc3)cs2)cc1", "note": "(stereo not drawn)", "fold change (FC)": 2.08}
    ]}
  ]
}
